Results on ten compounds are retold here after ChEMBL document CHEMBL1146239, “Kadsuphilols A-H, oxygenated lignans from Kadsura philippinensis” (J Nat Prod, 2007).

Common to all, as to type: functional
The nature of assay [1]: DPPH radical scavenging activity at 50 uM. In outline:
(§1)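 Compound dilutions prepared in 100% DMSO, mixed with 100 µM DPPH in ethanol at 37 °C, shaken vigorously and left to stand 30 min. Absorbance read at 517 nm by UV-vis spectrophotometry. Scavenging reported as percent at 100, 50, 25, 12.5 and 6.25 µM. Vitamins C and E served as standards.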

Assay [2] can be described thus: DPPH radical scavenging activity at 6.25 uM. In short, it runs like this:
as §1
(The DPPH test is a chemical assay of radical scavenging.)

Assay [3] can be described thus: DPPH radical scavenging activity at 12.5 uM. In outline:
as §1

The nature of assay [4]: DPPH radical scavenging activity at 100 uM. In outline: as §1
Assay [5] can be described thus: DPPH radical scavenging activity at 25 uM. In short, it runs like this: as §1

Regarding `COc1cc2c(c(O)c1OC)-c1c(cc3c(c1OC)OCO3)[C@H](O)[C@H](C)[C@H](C)C2`, the Activity was -1.6% in assay [1]; -38.9% in assay [2]; -18.5% in assay [3]; -4.2% in assay [4]; -10.7% in assay [5].
For VITAMIN E, the Activity in assay [1] is 12.9%; in assay [2], 1.3%; in assay [3], 4.9%; in assay [4] it was 17.6%; in assay [5], 12.6%.
The matching figures for `C/C=C(\C)C(=O)O[C@H]1[C@@](C)(O)[C@@H](C)[C@H]2O[C@@]13CC(OC)=C(OC)C(=O)C31COc3c4c(cc2c31)OCO4` (stereo not given in full): 6.6%, 3.9%, 3.9%, 8.4% and 6.1%.
The like results for `COc1cc2c(c(O)c1OC)-c1c(cc3c(c1OC)OCO3)[C@H](OC(=O)c1ccccc1)[C@H](C)[C@H](C)[C@H]2OC(C)=O` were, in that order, -30.8%, -35.6%, -33.8%, -23.1% and -32.2%.
The like results for `C/C=C(\C)C(=O)O[C@@H]1c2cc3c(c4c2C2(CO4)C(=O)C(OC)=C(OC)C=C2[C@@H](OC(=O)c2ccccc2)[C@@](C)(O)[C@H]1C)OCO3` (stereo not given in full) were, in that order, 33.9%, 20.2%, 13.8%, 35.6% and 32%.
For the compound `C/C=C(\C)C(=O)O[C@H]1[C@@](C)(O)[C@@H](C)[C@H]2O[C@@]13CC(=O)C(OC)=C(OC)C31COc3c4c(cc2c31)OCO4` (stereo not given in full), the Activity in assay [1] is -3.7%; in assay [2], -5.3%; in assay [3], -4.7%; in assay [4], -2.8%; in assay [5], -3.2%.
With `C/C=C(\C)C(=O)O[C@@H]1C2=CC(OC)=C(OC)C(=O)C23COc2c4c(cc(c23)[C@@H](OC(=O)c2ccccc2)[C@H](C)[C@]1(C)O)OCO4` (stereo not given in full), the Activity amounted to 12.8% in assay [1]; 8.6% in assay [2]; 10.3% in assay [3]; 12.9% in assay [4]; 11.4% in assay [5].
In the case of `COc1cc2c(c(OC)c1O)-c1c(cc(OC)c(OC)c1O)C[C@@H](C)[C@@H](C)[C@H]2OC(=O)/C=C/c1ccccc1`, the Activity in assay [1] came out at 34.4%; in assay [2] it was 10%; in assay [3] it was 28.1%; in assay [4], 38.1%; in assay [5], 32.2%.
On to `O=C1O[C@H]([C@@H](O)CO)C(O)=C1O`, for which the Activity came to 36.7% in assay [1]; 19.2% in assay [2]; 20.7% in assay [3]; 39% in assay [4]; 24.9% in assay [5].
`C/C=C(\C)C(=O)O[C@H]1c2cc3c(c(OC)c2-c2c(cc(OC)c(OC)c2O)[C@H](OC(=O)/C(C)=C/C)[C@@]2(CO2)[C@H]1C)OCO3`: the Activity in assay [1] was found to be 51.4%; in assay [2] it was 47.4%; in assay [3] it was 46.2%; in assay [5] it was 48.1%. The inhibition (as a rule, the change of the read-out against control, counted positive when it falls) in assay [4] is 54.7%.
